The target in series [1] is T1, Amine oxidase [flavin-containing] B (Homo sapiens, UniProt P27338).
T1 sequence (P27338 whole entry): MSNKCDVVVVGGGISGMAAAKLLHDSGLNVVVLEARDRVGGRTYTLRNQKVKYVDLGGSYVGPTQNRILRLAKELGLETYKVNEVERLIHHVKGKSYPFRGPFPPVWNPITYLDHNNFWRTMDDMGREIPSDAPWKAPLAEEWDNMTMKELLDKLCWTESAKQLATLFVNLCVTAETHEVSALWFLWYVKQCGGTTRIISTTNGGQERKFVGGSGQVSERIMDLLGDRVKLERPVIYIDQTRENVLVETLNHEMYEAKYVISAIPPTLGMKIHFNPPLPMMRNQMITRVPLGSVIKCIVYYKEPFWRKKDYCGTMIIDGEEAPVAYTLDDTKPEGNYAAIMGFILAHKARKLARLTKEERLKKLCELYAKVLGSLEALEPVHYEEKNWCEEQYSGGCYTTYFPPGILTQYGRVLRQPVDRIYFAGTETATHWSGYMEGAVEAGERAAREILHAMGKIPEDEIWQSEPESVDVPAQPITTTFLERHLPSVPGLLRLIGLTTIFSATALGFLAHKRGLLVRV
Nature of the series: Inhibition of human recombinant soluble MAO-B assessed as change in melting temperature at 100 uM after 20 mins by SYPRO orange staining-based fluorescence assay. In a few lines:
(§1)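 It was preincubated with serial compound dilutions (0.5–10 µM or 1.7–100 µM) for 20 min at 4 °C in 10% DMSO. 1x SYPRO orange was then added and samples ramped 25–80 °C at 1 °C/s. Boltzmann Tm was taken from the ~50–70 °C region, and ΔTm = Tm(compound) − Tm(DMSO only).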

Series [2] addresses T1, Amine oxidase [flavin-containing] B. In words: Inhibition of human recombinant microsomal MAO-B expressed in Pichia pastoris incubated for 30 mins prior to substrate addition measured after 60 mins by MAO-Glo assay.
The target is the same in series [3]. In words: Inhibition of human recombinant soluble MAO-B assessed as thermal shift after 20 mins by SYPRO orange staining-based fluorescence assay. The method, boiled down:
as §1

The target is the same in series [4]. In words: Inhibition of human recombinant soluble MAO-B expressed in Pichia pastoris incubated for 30 mins prior to substrate addition measured after 60 mins by MAO-Glo assay.
Series [5] deals with T2, Amine oxidase [flavin-containing] B (Rattus norvegicus, UniProt P19643).
T2 sequence (P19643 whole entry): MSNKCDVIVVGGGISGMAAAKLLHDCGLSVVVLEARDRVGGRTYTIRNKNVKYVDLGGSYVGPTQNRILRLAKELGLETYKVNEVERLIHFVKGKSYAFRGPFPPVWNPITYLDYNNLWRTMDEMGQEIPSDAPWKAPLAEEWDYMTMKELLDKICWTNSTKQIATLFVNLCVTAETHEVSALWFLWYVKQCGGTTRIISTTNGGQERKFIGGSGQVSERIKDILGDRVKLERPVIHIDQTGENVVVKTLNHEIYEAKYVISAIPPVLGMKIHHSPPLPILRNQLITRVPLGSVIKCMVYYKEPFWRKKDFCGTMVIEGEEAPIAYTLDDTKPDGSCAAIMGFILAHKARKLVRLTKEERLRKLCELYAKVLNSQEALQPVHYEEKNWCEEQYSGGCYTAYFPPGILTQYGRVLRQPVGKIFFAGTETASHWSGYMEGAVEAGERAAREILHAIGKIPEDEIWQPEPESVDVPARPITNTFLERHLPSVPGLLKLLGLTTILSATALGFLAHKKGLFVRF
Nature of the series: Reversible inhibition of MAO-B in rat whole brain homogenate assessed as recovered activity at 100 times IC50 incubated for 60 mins followed by 3 washes by Amplex Red assay. The format is tissue-based. Further details: scale not given: the % may be the effect or the level left; call rule not given here. The settings on record: 1 h.

Series [6] concerns the target T2, Amine oxidase [flavin-containing] B. In words: Reversible inhibition of MAO-B in rat whole brain homogenate assessed as recovered activity at 100 times IC50 incubated for 60 mins followed by 6 washes by Amplex Red assay. The format is tissue-based. Also on record: scale not given: the % may be the effect or the level left. The settings on record: 1 h.
Series [7] concerns the target T1, Amine oxidase [flavin-containing] B. Nature of the series: Inhibition of human recombinant soluble MAO-B assessed as change in melting temperature at 10 uM after 20 mins by SYPRO orange staining-based fluorescence assay.
In series [8] the target is T3, Amine oxidase [flavin-containing] A (Rattus norvegicus, UniProt P21396).
T3 sequence (P21396 whole entry): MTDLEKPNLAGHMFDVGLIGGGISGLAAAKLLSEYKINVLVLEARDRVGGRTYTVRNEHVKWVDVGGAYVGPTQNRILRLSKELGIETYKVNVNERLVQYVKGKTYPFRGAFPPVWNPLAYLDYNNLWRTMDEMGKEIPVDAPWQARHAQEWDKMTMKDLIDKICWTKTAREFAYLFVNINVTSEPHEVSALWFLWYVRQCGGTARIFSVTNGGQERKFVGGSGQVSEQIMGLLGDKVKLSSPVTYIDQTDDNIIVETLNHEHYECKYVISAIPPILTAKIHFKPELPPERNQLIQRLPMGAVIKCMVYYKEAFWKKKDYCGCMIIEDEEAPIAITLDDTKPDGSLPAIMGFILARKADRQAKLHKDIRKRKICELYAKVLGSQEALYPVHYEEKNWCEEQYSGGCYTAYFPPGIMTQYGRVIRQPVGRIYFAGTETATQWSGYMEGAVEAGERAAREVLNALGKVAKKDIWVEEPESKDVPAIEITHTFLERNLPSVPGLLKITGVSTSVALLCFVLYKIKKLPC
In words: Inhibition of MAO-A in rat whole brain homogenate. The format is tissue-based. In a few lines:
(§2)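 Insoluble fraction of rat brain lysate was assayed with the non-selective MAO-Glo substrate. Dose–response curves were run against a matrix of fixed concentrations of an MAO-A-selective inhibitor (0.06–200 nM) and an MAO-B-selective inhibitor (0.05–50,000 nM), so that each isoform's contribution could be separated.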

Series [9] deals with T2, Amine oxidase [flavin-containing] B. Nature of the series: Inhibition of MAO-B in rat whole brain homogenate. The format is tissue-based. In a few lines:
as §2

The text below walks through data of ChEMBL document CHEMBL3399931, “Reversible and irreversible small molecule inhibitors of monoamine oxidase B (MAO-B) investigated by biophysical techniques” (Bioorg Med Chem, 2015).

On to `Cn1c(=O)c2c(nc(/C=C/c3cccc(Cl)c3)n2C)n(C)c1=O`, for which, in [1], the Activity result is “Not Active”.
One may read the Ki as the dissociation constant of the complex between target and ligand, obtained from inhibition or displacement. By EC50 is commonly meant the concentration giving half of the maximal effect. On to `NCCNC(=O)c1ccc(Cl)cc1`, for which the results for the Ki in series [2] and in [4] were 997 nM and 32.2 nM, respectively. Further, the EC50 in [3] stood at 29000 nM. In series [1], the deltaTm is 4.5 °C.
`N[C@@H]1C[C@H]1c1ccccc1.N[C@H]1C[C@@H]1c1ccccc1` (relative stereo) [TRANYLCYPROMINE]: the Activity result in [1] is given as “Not Active”.
Consider `NCCNC(=O)c1ccc(Cl)cn1` [LAZABEMIDE], for which the deltaTm in [1] was 7 °C. The Activity in [5] is 74%; in series [6], 100%.
For `C#CCN(C)Cc1ccccc1` [PARGYLINE], in series [7], the deltaTm was found to be 12.3 °C.
Take `CCc1ccc(CCOc2ccc(CC3SC(=O)NC3=O)cc2)nc1` (stereo unspecified) [PIOGLITAZONE]: the deltaTm in [1] turned out to be 2.5 °C.
For the compound `C#CCN[C@@H]1CCc2ccccc21` [RASAGILINE], the deltaTm in [7] amounted to 14.6 °C.
Regarding `C[C@H](NCc1ccc(OCc2cccc(F)c2)cc1)C(N)=O` [SAFINAMIDE], the Activity in series [5] is reported as 31%; in [6] it was 100%.
`C#CCN(C)[C@H](C)Cc1ccccc1` [SELEGILINE]: the INH was 781 nM in series [8] and under 200 nM in series [9].
